Series [1] concerns the target T1, beta-glucuronidase (Homo sapiens, UniProt P08236).
T1 sequence (P08236 whole entry): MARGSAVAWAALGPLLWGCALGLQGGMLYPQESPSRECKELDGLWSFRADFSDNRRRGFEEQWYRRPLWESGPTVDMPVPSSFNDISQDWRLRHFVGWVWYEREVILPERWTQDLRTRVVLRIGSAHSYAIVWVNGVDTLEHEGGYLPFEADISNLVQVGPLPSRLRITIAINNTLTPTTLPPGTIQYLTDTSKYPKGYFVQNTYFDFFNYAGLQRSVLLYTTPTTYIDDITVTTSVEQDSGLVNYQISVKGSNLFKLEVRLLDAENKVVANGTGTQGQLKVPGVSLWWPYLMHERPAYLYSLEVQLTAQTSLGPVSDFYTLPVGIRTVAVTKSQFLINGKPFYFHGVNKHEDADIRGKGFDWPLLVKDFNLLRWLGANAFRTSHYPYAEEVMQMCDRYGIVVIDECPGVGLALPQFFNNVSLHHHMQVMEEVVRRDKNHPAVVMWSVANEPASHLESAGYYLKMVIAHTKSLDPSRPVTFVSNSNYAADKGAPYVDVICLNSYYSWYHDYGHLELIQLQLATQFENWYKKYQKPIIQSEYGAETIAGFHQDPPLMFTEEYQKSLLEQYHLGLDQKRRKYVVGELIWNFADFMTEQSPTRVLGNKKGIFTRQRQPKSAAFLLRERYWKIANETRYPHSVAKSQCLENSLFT
Description: Inhibition of N-terminal His-tagged human beta-glucuronidase expressed in Escherichia coli BL21 (DE3) assessed as residual activity using pNPG as substrate at 10 uM preincubated for 30 mins followed by substrate addition measured after 1 hr relative to control. The settings on record: probe pNPG, read-out: Activity.

Series [2] has as its system Escherichia coli. The series is described as follows: Inhibition of N-terminal His-tagged Escherichia coli beta-glucuronidase expressed in Escherichia coli BL21 (DE3) assessed as residual activity using pNPG as substrate at 10 uM preincubated for 30 mins followed by substrate addition measured after 1 hr relative to control. The method in brief:
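Purified E. coli βG (20 ng) preincubated with 10 μM compound for 30 min at 37 °C in PBS pH 7.5 with 10% DMSO and 0.05% BSA. pNPG (20 mM stock) then added for 1 h, quenched with 2 N NaOH, and read at OD405. Result given as % activity versus a 10% DMSO control; n = 3.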

Series [3] is described as follows: Inhibition of N-terminal His-tagged Escherichia coli beta-glucuronidase expressed in Escherichia coli BL21 (DE3) using pNPG as substrate preincubated for 30 mins followed by substrate addition measured after 1 hr. The method in brief:
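Purified E. coli βG (20 ng) preincubated 30 min at 37 °C with compound (0.64–10 000 nM) in PBS pH 7.5 containing 10% DMSO and 0.05% BSA. pNPG (20 mM stock) then added for 1 h, quenched with 2 N NaOH, and pNP read at 405 nm. IC50 derived from a four-parameter curve fit; SD of n = 3.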

The text below walks through data of ChEMBL document CHEMBL4024760, “Specific Inhibition of Bacterial β-Glucuronidase by Pyrazolo[4,3-c]quinoline Derivatives via a pH-Dependent Manner To Suppress Chemotherapy-Induced Intestinal Toxicity” (J Med Chem, 2017).

As for `NC(=S)N/N=C/c1ccc2cc(F)ccc2n1`, the activity at 1 h, 10 µM in series [1] amounted to 78.5%. Besides, the Activity in series [2] stood at 112%.

Consider `CN(C)CCCN1C(=O)S/C(=C/c2ccc3cc(F)ccc3n2)C1=O`, for which, in series [1], the activity at 1 h, 10 µM came out at 80.2%. Also, the Activity in series [2] was determined as 112%.

Take `Cc1cccc(Nc2nc3ccccc3c3[nH]nc(N)c23)c1`: the IC50 in series [3] is > 10000 nM. Besides, the activity at 1 h, 10 µM in series [1] amounted to 86.5%. Besides, in series [2], the Activity worked out at 80.7%.

In the case of `CCOC(=O)CSc1nc2ccccc2c2sc(C(=O)OCC)c(N)c12`, in series [1], the activity at 1 h, 10 µM stood at 108%. For the same molecule, the Activity in series [2] turned out to be 101%.

`Cc1ccccc1Nc1nc2ccccc2c2[nH]nc(N)c12` yielded an IC50 in series [3] of 673 nM. For the same molecule, the activity at 1 h, 10 µM in series [1] turned out to be 93.6%. Moreover, the Activity in series [2] amounted to 14.8%.

Consider `CCOc1nc2ccccc2c2[nH]nc(N)c12`, for which the activity at 1 h, 10 µM in series [1] was found to be 80.5%. For the same molecule, the Activity in series [2] was found to be 102%.

As to `COc1ccc(-c2cc3ccccc3nc2C2CC(c3cc(OC)c(OC)c(OC)c3)=NN2C(N)=S)cc1` (centres undefined), in series [1], the activity at 1 h, 10 µM came out at 89.5%. In series [2], the Activity came to 114%.

On to `Fc1ccc2nc(/C=N/NC3=NCCN3)ccc2c1`, for which the activity at 1 h, 10 µM in series [1] turned out to be 99%. Further, the Activity in series [2] was found to be 112%.

With `CCN(CC)CCNC(=O)c1ccc(/N=C2/c3ccccc3C(=O)c3c2ccn3Cc2ccccc2)cc1`, the activity at 1 h, 10 µM in series [1] is 86.9%. Besides, the Activity in series [2] was 87.4%.

For the molecule `Nc1n[nH]c2c1c(N)nc1ccccc12`, the activity at 1 h, 10 µM in series [1] is 83.9%. Also, the Activity in series [2] turned out to be 86.3%.

Regarding `Nc1n[nH]c2c1c(Nc1ccccc1)nc1ccccc12`, the activity at 1 h, 10 µM in series [1] was determined as 106%. In series [2], the Activity turned out to be 2.33%.

Turning to `CC(=O)c1ccc(Nc2nc3ccccc3c3[nH]nc(N)c23)cc1`, in series [3], the IC50 was 133 nM. Besides, in series [1], the activity at 1 h, 10 µM was 83.4%. For the same molecule, in series [2], the Activity was determined as 6%.

Regarding `Nc1n[nH]c2c1c(Nc1ccc(O)cc1)nc1ccccc12`, in series [3], the IC50 was 626 nM. Moreover, the activity at 1 h, 10 µM in series [1] was found to be 106%. Besides, the Activity in series [2] came to 8.67%.

As for `Cc1cc2c(n1CCCN(C)CCCn1c(C)cc3c1C(=O)c1ccccc1C3=O)C(=O)c1ccccc1C2=O`, the activity at 1 h, 10 µM in series [1] amounted to 79.8%. In series [2], the Activity amounted to 73.5%.

With `CCOc1ccc(NC(=S)N(CCO)Cc2cc3cc(C)cc(C)c3[nH]c2=O)cc1`, the IC50 in series [3] is 846 nM. Besides, in series [2], the Activity amounted to 8.83%.

For `Nc1n[nH]c2c1c(Nc1ccc(C(=O)O)cc1)nc1ccccc12`, the IC50 in series [3] stood at 154 nM. In addition, the activity at 1 h, 10 µM in series [1] came out at 102%. Moreover, the Activity in series [2] came to 19%.

For `O=C1NC(=O)/C(=C\c2ccc3cc(F)ccc3n2)S1`, the activity at 1 h, 10 µM in series [1] was found to be 88.9%. The Activity in series [2] is 115%.

Turning to `O=C1S/C(=C/c2ccc3cc(F)ccc3n2)C(=O)N1CCN1CCCC1`, the activity at 1 h, 10 µM in series [1] came to 102%. Also, the Activity in series [2] was 99.2%.

On to `c1ccc2c(c1)c1nonc1c1ccoc21`, for which the activity at 1 h, 10 µM in series [1] came to 82.7%. Also, in series [2], the Activity came to 111%.

In series [3], `Nc1n[nH]c2c1c(Nc1ccccc1Cl)nc1ccccc12` came in with an IC50 of 281 nM. Besides, in series [1], the activity at 1 h, 10 µM was 79.8%. Also, the Activity in series [2] came to 10.3%.

For the molecule `COc1cc(/C=C2\CN(C(=O)CN(C)C)C/C(=C\c3cc(OC)c(OC)c(OC)c3)C2=O)cc(OC)c1OC`, the activity at 1 h, 10 µM in series [1] turned out to be 92.4%. In addition, the Activity in series [2] was 34.1%.

Consider `Nc1n[nH]c2c1c(Nc1ccc(Cl)cc1)nc1cc(F)ccc12`, for which, in series [3], the IC50 is 29.6 nM. In addition, the activity at 1 h, 10 µM in series [1] came out at 92.8%. In series [2], the Activity was 6.78%.

For `Nc1n[nH]c2c1c(O)nc1ccccc12`, the activity at 1 h, 10 µM in series [1] came out at 83%. The Activity in series [2] worked out at 99%.

In series [3], `Nc1n[nH]c2c1c(Nc1ccc([N+](=O)[O-])cc1)nc1ccccc12` came in with an IC50 of 9200 nM. Also, the activity at 1 h, 10 µM in series [1] amounted to 90.9%. In addition, the Activity in series [2] turned out to be 46.5%.

Regarding `COc1cc(C(=O)C2CC2c2ccc3ccccc3n2)cc(OC)c1OC` (centres undefined), in series [1], the activity at 1 h, 10 µM stood at 85.4%. For the same molecule, in series [2], the Activity came out at 112%.

Take `O=C(O)[C@@H](O)[C@H]1OC(=O)[C@H](O)[C@H]1O` [D-SACCHARIC ACID 1,4-LACTONE]: the IC50 in series [3] is > 10000 nM. In addition, in series [1], the activity at 1 h, 10 µM stood at 33.5%. Besides, in series [2], the Activity was determined as 75.7%.

With `Cc1ccc(Nc2nc3c(C)cccc3c3[nH]nc(N)c23)cc1`, the IC50 in series [3] stood at 24.7 nM. For the same molecule, the activity at 1 h, 10 µM in series [1] is 85.7%. For the same molecule, the Activity in series [2] was found to be 6.8%.

On to `Nc1n[nH]c2c1c(Nc1ccc(C(F)(F)F)cc1)nc1ccccc12`, for which, in series [3], 98.2 nM corresponded to half-maximal inhibition (IC50). Also, the activity at 1 h, 10 µM in series [1] was 101%. Moreover, the Activity in series [2] was 5.66%.

As for `COc1cc(/C=C2\CNC/C(=C\c3cc(OC)c(OC)c(OC)c3)C2=O)cc(OC)c1OC`, in series [1], the activity at 1 h, 10 µM is 107%. For the same molecule, the Activity in series [2] worked out at 111%.

For the molecule `CNC(=S)N/N=C1\C(=O)c2ccccc2-c2occc21`, the activity at 1 h, 10 µM in series [1] worked out at 86.8%. In addition, the Activity in series [2] worked out at 104%.

Take `Nc1n[nH]c2c1c(Nc1ccccc1O)nc1ccccc12`: the IC50 in series [3] was determined as 613 nM. In addition, in series [1], the activity at 1 h, 10 µM came to 85.6%. In addition, in series [2], the Activity worked out at 12%.

For `Fc1ccc(-c2cc(-c3ccc4cc(F)ccc4n3)n(-c3ccccc3)n2)cc1`, the activity at 1 h, 10 µM in series [1] is 88.9%. The Activity in series [2] worked out at 113%.

`COc1ccc(-c2cc3cc(F)ccc3nc2/C=C2\SC(=O)NC2=O)cc1`: the activity at 1 h, 10 µM in series [1] stood at 84.6%. Further, the Activity in series [2] stood at 99.1%.

On to `Nc1n[nH]c2c1cnc1ccccc12`, for which the activity at 1 h, 10 µM in series [1] was 79.4%. The Activity in series [2] was found to be 99.3%.

Take `COc1ccc(-c2nc3c4ccoc4c4ccccc4c3[nH]2)cc1`: the activity at 1 h, 10 µM in series [1] is 85.4%. The Activity in series [2] was 112%.

As for `O=C1S/C(=C/c2ccc3cc(F)ccc3n2)C(=O)N1CCN1CCCCC1`, in series [1], the activity at 1 h, 10 µM amounted to 96.5%. For the same molecule, the Activity in series [2] was determined as 107%.

Take `Nc1n[nH]c2c1c(Nc1cccc(Cl)c1)nc1ccccc12`: in series [3], the IC50 was 308 nM. For the same molecule, in series [1], the activity at 1 h, 10 µM worked out at 94.1%. In series [2], the Activity was 14.9%.

On to `CCOC(=O)CN1C(=O)S/C(=C/c2ccc3cc(F)ccc3n2)C1=O`, for which the activity at 1 h, 10 µM in series [1] was found to be 87.9%. Moreover, the Activity in series [2] was found to be 111%.

On to `Nc1ccc(Nc2nc3ccccc3c3[nH]nc(N)c23)cc1`, for which half-maximal inhibition in series [3] (IC50) was put at 598 nM. Further, the activity at 1 h, 10 µM in series [1] is 62.2%. In addition, the Activity in series [2] is 11.3%.

For the molecule `Nc1n[nH]c2c1c(Nc1cccc(O)c1)nc1ccccc12`, in series [3], the IC50 came out at 884 nM. Also, the activity at 1 h, 10 µM in series [1] amounted to 78.3%. Moreover, in series [2], the Activity was 6%.

Take `O=C(O)CN1C(=O)S/C(=C/c2ccc3cc(F)ccc3n2)C1=O`: the activity at 1 h, 10 µM in series [1] is 85.9%. For the same molecule, in series [2], the Activity worked out at 109%.

As for `Fc1ccc(-c2cc(-c3ccc4cc(F)ccc4n3)nn2-c2ccccc2)cc1`, the activity at 1 h, 10 µM in series [1] was 82.2%. The Activity in series [2] amounted to 114%.

For the molecule `Cc1cccc2c1nc(Nc1ccc(Cl)cc1)c1c(N)n[nH]c12`, the midpoint of inhibition in series [3], the IC50, lay at 238 nM. Moreover, in series [1], the activity at 1 h, 10 µM came out at 88.3%. For the same molecule, the Activity in series [2] amounted to 9.04%.

Consider `O=C1c2ccccc2-c2c(N3CCC(O)CC3)nc3ccccc3c21`, for which the activity at 1 h, 10 µM in series [1] is 80.6%. The Activity in series [2] stood at 74.9%.
